Measurements from different studies.
Protocols differ between the studies behind these lines.
Target: Tyrosine-protein kinase ITK/TSK (ITK, Homo sapiens, UniProt Q08881)
One construct used (Q08881 1-620): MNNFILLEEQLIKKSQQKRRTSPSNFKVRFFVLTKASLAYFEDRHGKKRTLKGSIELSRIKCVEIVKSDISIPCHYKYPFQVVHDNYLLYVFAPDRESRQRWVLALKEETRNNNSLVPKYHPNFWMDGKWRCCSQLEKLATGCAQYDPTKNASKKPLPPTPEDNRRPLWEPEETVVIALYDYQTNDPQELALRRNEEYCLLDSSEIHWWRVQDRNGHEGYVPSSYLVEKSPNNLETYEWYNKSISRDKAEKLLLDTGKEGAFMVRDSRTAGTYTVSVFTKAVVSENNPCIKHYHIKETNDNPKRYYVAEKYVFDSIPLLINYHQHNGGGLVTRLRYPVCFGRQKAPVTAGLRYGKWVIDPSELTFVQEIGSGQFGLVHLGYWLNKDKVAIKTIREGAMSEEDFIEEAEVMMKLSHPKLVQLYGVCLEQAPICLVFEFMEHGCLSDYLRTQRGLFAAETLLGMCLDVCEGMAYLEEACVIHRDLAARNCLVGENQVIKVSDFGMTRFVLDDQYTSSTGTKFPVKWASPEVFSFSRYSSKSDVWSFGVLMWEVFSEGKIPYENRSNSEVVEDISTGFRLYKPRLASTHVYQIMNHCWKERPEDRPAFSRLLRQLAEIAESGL

C[C@H]1CCN(c2nccc(-c3cnn4ncccc34)n2)C1 — remaining binding (binding; 1 µM): 93%
CN1CCN(c2cnc3c(C4CCN(C(=O)c5ccc(OC(F)(F)F)cc5N)CC4)ncnc3c2)CC1 — remaining binding (cell-free assay; competition with immobilised ligand; 1 µM): 100%
CC1CCCN1c1nccc(-c2cnn3ncccc23)n1 (centres unmarked) — remaining binding (binding; 1 µM): 100%
COc1cnc(Nc2cccc(S(N)(=O)=O)c2)nc1N1CCN(c2ccccc2)C(=O)C1 — remaining binding (binding; competition with immobilised ligand; 1 µM): 100%
CN(C)c1ncc(F)c(-c2cnn3ncccc23)n1 — remaining binding (binding; 1 µM): 100%
CNC(=O)[C@@H]1CC[C@@H](n2c(-c3ccc4cnccc4c3)nc3ccc(C(=O)NCc4cccc(C(N)=O)c4)cc32)C1 — remaining binding (binding; competition with immobilised ligand; 1 µM): 99%
CN(C)c1nccc(-c2cnc3ncccn23)n1 — remaining binding (binding; 1 µM): 88%
COc1ncc2cc3ccccc3nc2c1C#N — remaining binding (cell-free assay; competition with immobilised ligand; 5 µM): 97%
Cc1c(NC(=O)c2cc(C(N)=O)nc3cc(F)ccc23)c(C(F)(F)F)nn1Cc1ccc(C#N)cc1 — remaining binding (cell-free assay; competition with immobilised ligand; 1 µM): 78%
CN(c1nccc(-c2cnn3ncccc23)n1)C1CC1 — remaining binding (binding; 1 µM): 100%
Cc1cnc(Nc2ccc(C(=O)N3CCC(N4CCCC4)CC3)cc2)nc1-c1cc2ccccc2s1 — remaining binding (binding; competition with immobilised ligand; 1 µM): 59%
Nc1ncc2c(n1)-c1c([nH]c3ccc(C#CC4CC4)cc13)CCCC2 — remaining binding (binding; competition with immobilised ligand; 1 µM): 92%
COc1cc(-c2cn(C3CCc4c(F)cccc4N(CC(F)(F)F)C3=O)nn2)ccc1-n1cnc(C)c1 (centres unmarked) — remaining binding (cell-free assay; competition with immobilised ligand; 1 µM): 100%
O=C(NCCCN1CCOCC1)c1ccc(Nc2ncc(Cl)c(-c3ccc(Cl)s3)n2)cc1 — remaining binding (binding; competition with immobilised ligand; 1 µM): 40%
CC(=O)C1=C(C)N(c2cccc(C(F)(F)F)c2)C(=O)N[C@@H]1c1ccc(C#N)nc1 — remaining binding (cell-free assay; competition with immobilised ligand; 1 µM): 90.4%
N[C@H]1CCN(c2nccc(-c3cnn4ncccc34)n2)C1 — remaining binding (binding; 1 µM): 100%
Cn1nc(C(=O)NCc2ccc(C(=O)O)cc2)cc1-c1ccc2[nH]ccc2c1 — remaining binding (cell-free assay; competition with immobilised ligand; 0.1 µM): 85%
O=C(c1ccc(Nc2ncc(Cl)c(-c3ccc(Cl)s3)n2)cc1)N1CCC(N2CCCC2)CC1 — remaining binding (binding; competition with immobilised ligand; 1 µM): 29%
C[C@H](c1ccnc(Nc2nc3ccc(-c4cc(N(C)C)ncn4)cc3[nH]2)c1)N1CCN(C(=O)CC(F)(F)F)CC1 — remaining binding (cell-free assay; competition with immobilised ligand; 0.1 µM): 100%
O=C(Nc1c[nH]nc1C(=O)NC1CCNCC1)c1cc(F)cc(F)c1 — remaining binding (binding; competition with immobilised ligand; 1 µM): 100%
